Data on two molecules can be found in ChEMBL document CHEMBL1147094, “Novel in vivo model for the study of human immunodeficiency virus type 1 transcription inhibitors: evaluation of new 6-desfluoroquinolone derivatives” (Antimicrob Agents Chemother, 2007).

Series [1] deals with Human immunodeficiency virus 1. In words: Antiviral activity against human TNF alpha-stimulated HIV1 expression in latently HIV1 infected OM10.1 cells assessed as inhibition of viral p24 production. It is filed as functional, organism-based.
Series [2] concerns Human immunodeficiency virus 1. In words: Antiviral activity against latently HIV1 infected OM10.1 cells assessed as inhibition of viral p24 antigen production. It is filed as functional, organism-based.
The subject of series [3] is Human immunodeficiency virus 1. Description: Antiviral activity against human TNF alpha-stimulated HIV1 expression in latently HIV1 infected U1 cells assessed as inhibition of viral p24 production. The class given is functional, organism-based.
Series [4] has as its system Human immunodeficiency virus 1. In words: Antiviral activity against latently HIV1 infected U1 cells assessed as inhibition of viral p24 antigen production. It is filed as functional, organism-based.
The test system of series [5] is Human immunodeficiency virus 1. Description: Antiviral activity against human TNF-alpha stimulated HIV1 expression in latently HIV1 infected OM10.1 cells assessed as inhibition of viral mRNA production. The class given is functional, organism-based.
The test system of series [6] is Human immunodeficiency virus 1. In words: Inhibition of viral reactivation in SCID mouse inoculated with HIV1 infected OM10.1 cells at 50 mg/kg, ip for 3 days prior to hTNF alpha administration assessed as viral loads after 18 hrs. The class given is functional, organism-based. Details: dose 50 mg/kg.
Series [7] concerns Human immunodeficiency virus 1. In words: Antiviral activity against HIV1 BaL acutely infected human M/M cells. The settings on record: Human immunodeficiency virus 1, BaL. It is filed as functional, organism-based.
Series [8] can be described thus: Selectivity index, CC50 for OM10.1 cells to EC50 for HIV1 infected OM10.1 cells. The class given is functional. The method, boiled down:
(§1)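 OM-10.1 cells at 500,000 cells/ml were exposed to compound for 2 h, then stimulated with 1 ng/ml hTNF-α or 0.02 µM PMA for 2 days at 37°C. Viability was read by MTT staining. The selectivity index is CC50 from MTT divided by EC50 from p24 ELISA run in the same cultures.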

Series [9] deals with Human immunodeficiency virus 1. Description: Antiviral activity against human TNF-alpha stimulated HIV1 expression in latently HIV1 infected U1 cells assessed as decrease in mRNA production. The class given is functional, organism-based.
The test system of series [10] is Human immunodeficiency virus 1. In words: Antiviral activity against PMA stimulated HIV1 expression in latently HIV1 infected OM10.1 cells assessed as inhibition of viral mRNA production. The class given is functional, organism-based.
Series [11] can be described thus: Cytotoxicity against latently HIV1 infected OM10.1 cells by MTT method. The settings on record: human, OM10.1 cells latently infected with HIV-1. It is filed as cell-based. In short, it runs like this: as §1
Series [12] has as its system Human immunodeficiency virus 1. Description: Antiviral activity against human PMA stimulated HIV1 expression in latently HIV1 infected U1 cells assessed as decrease in mRNA production. The class given is functional, organism-based.
The test system of series [13] is Human immunodeficiency virus 1. In words: Antiviral activity against HIV1 BaL chronically infected human M/M cells. It is filed as functional, organism-based. The note with it: Human immunodeficiency virus 1, BaL.
For series [14], the system named is Human immunodeficiency virus 1. In words: Antiviral activity against human PMA-stimulated HIV1 expression in latently HIV1 infected OM10.1 cells assessed as inhibition of viral p24 production. The class given is functional, organism-based.
For series [15], the system named is Human immunodeficiency virus 1. In words: Antiviral activity against human PMA-stimulated HIV1 expression in latently HIV1 infected U1 cells assessed as inhibition of viral p24 production. It is filed as functional, organism-based.

Converted amounts (≈) assume the structure as drawn. The source made the active and inactive calls. The rule behind the calls is not given here.

Take `Cn1cc(C(=O)O)c(=O)c2ccc(N3CCN(c4cccc(C(F)(F)F)c4)CC3)cc21`: the EC50 (commonly the concentration that produces a half-maximal response) in series [1] was found to be 0.054 µg/mL (≈ 0.125 µM); in [7], 0.05 µg/mL (≈ 0.116 µM); in [13] it was 0.05 µg/mL (≈ 0.116 µM); in series [14], 0.039 µg/mL (≈ 0.0904 µM). Also, the Activity entry in series [2], in [3], in series [4], in [9], in [12] and in series [15] was “Dose-dependent effect” in each case. The IC50 (as a rule, the concentration that inhibits the measured activity by half) is 0.067 µg/mL (≈ 0.155 µM) in series [5] and 0.032 µg/mL (≈ 0.0742 µM) in [10]. In addition, the outcome in series [6] was Active. Moreover, the EC90 in [7] and in series [13] was 1 µg/mL (≈ 2.32 µM) in each case. Besides, the “Ratio CC50/EC50” value in [8] is given as 125. Further, half-maximal cytotoxicity in series [11] (CC50) was put at 5 µg/mL (≈ 11.6 µM).
Take `Cn1cc(C(=O)O)c(=O)c2ccc(N3CCN(c4nc5ccccc5s4)CC3)cc21`: the EC50 in [1] is 0.045 µg/mL (≈ 0.107 µM); in [7] it was 0.025 µg/mL (≈ 0.0595 µM); in [13] it was 0.011 µg/mL (≈ 0.0262 µM); in series [14] it was 0.04 µg/mL (≈ 0.0951 µM). The Activity entry in series [2], in series [3], in [4], in series [9], in series [12] and in series [15] was “Dose-dependent effect” each time. Besides, the IC50 in series [5] was 0.06 µg/mL (≈ 0.143 µM); in series [10] it was 0.04 µg/mL (≈ 0.0951 µM). The result in [6] was Active. In addition, the EC90 (in general, the concentration at which the effect reaches the 90% level) turned out to be 0.2 µg/mL (≈ 0.476 µM) in series [7] and 0.16 µg/mL (≈ 0.381 µM) in series [13]. Also, the “Ratio CC50/EC50” value in [8] was 125. For the same molecule, half-maximal cytotoxicity in series [11] (CC50) was put at 5 µg/mL (≈ 11.9 µM).
